Results reported in PMC3078945 (Clinical cancer research : an official journal of the …, 2011).
Entries after “also recorded” stand apart in the source; their conditions may differ. Read-outs that look alike come from different tables or passages of the source.

Legend:
[1] = Safingol plasma pharmacokinetics in the phase I trial; assay type: in vivo, human; settings: for dose dependence of safingol PK parameters (Cmax, AUC): safingol 60–930 mg/m^2
Outline: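 Safingol was an egg-phospholipid/dextrose/lactic acid emulsion diluted to 1 mg/ml in saline and infused IV over 60–120 min at 60–930 mg/m2. […] Assay was HPLC-MS/MS with non-compartmental analysis.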

[2] = test system: sphingosine-1-phophate (S1P) levels; assay: Pharmacodynamics: plasma S1P levels after safingol; assay type: in vivo, human; settings: for effect on S1P in plasma: across dose cohorts
Outline: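 Levels 1 h and 4 h after safingol were normalized to pre-treatment levels, with patients grouped by dose cohort. Values are cohort means with standard error.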

advanced solid tumors = assay: Antitumor activity; assay type: in vivo, human
[3] = test system: patients with advanced solid tumors; settings: for AST/ALT G2 (number of patients) / Fatigue G4 (number of patients) / Hyponatremia G2 (number of patients) / Hyponatremia G3 (number of patients) / Hyponatremia G4 (number of patients) / Lymphopenia G2 (number of patients) / Lymphopenia G3 (number of patients) / Lymphopenia G4 (number of patients) / Nausea/vomiting G2 (number of patients) / Nausea/vomiting G3 (number of patients): cycle 1
[4] = target: sphingosine kinase 1 (SphK); settings: cited from earlier work
Protein Kinase C = settings: PKC; cited from earlier work
patients = settings: cited from earlier work
[5] = cited from earlier work
solid tumor cells = settings: safingol alone; cited from earlier work
[6] = cited from earlier work; remark: listed apart in the source
xenograft = settings: cited from earlier work
mice = settings: mouse, in vivo; cited from earlier work
[7] = cohorts 8–10, safingol 750–930 mg/m^2
[8] = safingol + cisplatin, 6 patients
[9] = safingol + cisplatin, 37 patients evaluable
[10] = cohort 1 (safingol 60, cisplatin 75 mg/m^2), N=4
[11] = cohort 2 (safingol 120, cisplatin 75 mg/m^2), N=3
[12] = cohort 3 (safingol 240, cisplatin 75 mg/m^2), N=3
[13] = cohort 4 (safingol 240, cisplatin 60 mg/m^2), N=6
[14] = cohort 5 (safingol 360, cisplatin 60 mg/m^2), N=3
[15] = cohort 6 (safingol 480, cisplatin 60 mg/m^2), N=3
[16] = cohort 7 (safingol 600, cisplatin 60 mg/m^2), N=3
[17] = cohort 8 (safingol 750, cisplatin 60 mg/m^2), N=6
[18] = cohort 9 (safingol 930, cisplatin 60 mg/m^2), N=6
[19] = cohort 10 (safingol 840, cisplatin 60 mg/m^2), N=6

## CCCCCCCCCCCCCCC[C@H](O)[C@@H](N)CO [Safingol, (2S,3S)-2-amino-1,3-octadecanediol]
[1]; cohorts 1–7, listed as S
  pharmacokinetic interaction of safingol with cisplatin (day 1 vs day 8): no significant interaction
[1]; [7]
  duration of safingol concentration over 20 µM: < 1 h
  time safingol levels of at least 5 µM persist after treatment: at least 4 hours
[1]; human, plasma, intravenous, Mean day 1 safingol AUC, safingol 600 – 930 mg/m^2
  AUC: 102 to 110 µM·h
[1]; human, plasma, intravenous, Mean day 1 safingol Cmax, safingol 600 – 930 mg/m^2
  Cmax: 23900 to 26800 nM
[1]; on average
  increase in AUC per 100 mg/m^2 increase in safingol dose: 10 µM·h
  increase in Cmax per 100 mg/m^2 increase in safingol dose: 3000 nM
[1]
  dose dependence of safingol PK parameters (Cmax, AUC): increased in a linear and dose-proportional manner; also recorded: increased linearly with dose
[1]; listed as S
  dose dependence of safingol PK parameters (Cmax, AUC): linear throughout the dose range
[2]
  effect on S1P in plasma: dose-dependent decreases; also recorded: significant decreases
[2]; listed as S
  effect on S1P in plasma: dose-dependent reduction
[2]; safingol 930 mg/m^2, p = 0.001
  time dependence of S1P levels: lower 4 hours post-treatment than at 1 hour post-treatment
[2]; safingol doses of over 750 mg/m^2, p < 0.001
  decrease of S1P levels relative to pre-treatment: about half
Advanced solid tumors; other patient with adrenal cortical cancer
  duration of stable disease: 7.2 m
Advanced solid tumors; [8]
  average duration of stable disease: 3.3 m
  range of duration of stable disease: 1.8 – 7.2 m
Advanced solid tumors; safingol + cisplatin, 6 patients, listed as S
  average duration of stable disease: 3.3 months
Advanced solid tumors; [9]
  best response: stable disease
  number of patients with stable disease: 6
[3]; MTD cohort
  upper limit of the 95% posterior interval of DLT rate: 40%
[3]; cohort 10, 1/6
  DLT rate for the MTD cohort: 17%
[3]; current study, careful monitoring
  hemolysis: no hemolysis was observed in any patient
[3]; [10]
  AST/ALT G2 (number of patients): 0
  Fatigue G4 (number of patients): 0
  Hyponatremia G2 (number of patients): 0
  Hyponatremia G3 (number of patients): 1
  Hyponatremia G4 (number of patients): 0
  Lymphopenia G2 (number of patients): 0
  Lymphopenia G3 (number of patients): 1
  Lymphopenia G4 (number of patients): 0
  Nausea/vomiting G2 (number of patients): 0
  Nausea/vomiting G3 (number of patients): 0
[3]; [11]
  AST/ALT G2 (number of patients): 0
  Fatigue G4 (number of patients): 0
  Hyponatremia G2 (number of patients): 0
  Hyponatremia G3 (number of patients): 0
  Hyponatremia G4 (number of patients): 0
  Lymphopenia G2 (number of patients): 0
  Lymphopenia G3 (number of patients): 1
  Lymphopenia G4 (number of patients): 0
  Nausea/vomiting G2 (number of patients): 1
  Nausea/vomiting G3 (number of patients): 0
[3]; [12]
  AST/ALT G2 (number of patients): 0
  Fatigue G4 (number of patients): 0
  Hyponatremia G2 (number of patients): 0
  Hyponatremia G3 (number of patients): 1
  Hyponatremia G4 (number of patients): 0
  Lymphopenia G2 (number of patients): 0
  Lymphopenia G3 (number of patients): 0
  Lymphopenia G4 (number of patients): 0
  Nausea/vomiting G2 (number of patients): 3
  Nausea/vomiting G3 (number of patients): 0
[3]; [13]
  AST/ALT G2 (number of patients): 1
  Fatigue G4 (number of patients): 0
  Hyponatremia G2 (number of patients): 0
  Hyponatremia G3 (number of patients): 0
  Hyponatremia G4 (number of patients): 0
  Lymphopenia G2 (number of patients): 0
  Lymphopenia G3 (number of patients): 3
  Lymphopenia G4 (number of patients): 0
  Nausea/vomiting G2 (number of patients): 0
  Nausea/vomiting G3 (number of patients): 0
[3]; [14]
  AST/ALT G2 (number of patients): 1
  Fatigue G4 (number of patients): 0
  Hyponatremia G2 (number of patients): 0
  Hyponatremia G3 (number of patients): 0
  Hyponatremia G4 (number of patients): 0
  Lymphopenia G2 (number of patients): 0
  Lymphopenia G3 (number of patients): 1
  Lymphopenia G4 (number of patients): 0
  Nausea/vomiting G2 (number of patients): 0
  Nausea/vomiting G3 (number of patients): 0
[3]; [15]
  AST/ALT G2 (number of patients): 0
  Fatigue G4 (number of patients): 0
  Hyponatremia G2 (number of patients): 0
  Hyponatremia G3 (number of patients): 0
  Hyponatremia G4 (number of patients): 0
  Lymphopenia G2 (number of patients): 0
  Lymphopenia G3 (number of patients): 0
  Lymphopenia G4 (number of patients): 0
  Nausea/vomiting G2 (number of patients): 0
  Nausea/vomiting G3 (number of patients): 0
[3]; [16]
  AST/ALT G2 (number of patients): 0
  Fatigue G4 (number of patients): 0
  Hyponatremia G2 (number of patients): 0
  Hyponatremia G3 (number of patients): 0
  Hyponatremia G4 (number of patients): 0
  Lymphopenia G2 (number of patients): 0
  Lymphopenia G3 (number of patients): 0
  Lymphopenia G4 (number of patients): 0
  Nausea/vomiting G2 (number of patients): 0
  Nausea/vomiting G3 (number of patients): 0
[3]; [17]
  AST/ALT G2 (number of patients): 1
  Fatigue G4 (number of patients): 0
  Hyponatremia G2 (number of patients): 0
  Hyponatremia G3 (number of patients): 0
  Hyponatremia G4 (number of patients): 0
  Lymphopenia G2 (number of patients): 0
  Lymphopenia G3 (number of patients): 0
  Lymphopenia G4 (number of patients): 0
  Nausea/vomiting G2 (number of patients): 0
  Nausea/vomiting G3 (number of patients): 0
[3]; [18]
  AST/ALT G2 (number of patients): 1
  Fatigue G4 (number of patients): 0
  Hyponatremia G2 (number of patients): 0
  Hyponatremia G3 (number of patients): 1
  Hyponatremia G4 (number of patients): 0
  Lymphopenia G2 (number of patients): 0
  Lymphopenia G3 (number of patients): 2
  Lymphopenia G4 (number of patients): 0
  Nausea/vomiting G2 (number of patients): 0
  Nausea/vomiting G3 (number of patients): 0
[3]; [19]
  AST/ALT G2 (number of patients): 0
  Fatigue G4 (number of patients): 0
  Hyponatremia G2 (number of patients): 0
  Hyponatremia G3 (number of patients): 2
  Hyponatremia G4 (number of patients): 0
  Lymphopenia G2 (number of patients): 0
  Lymphopenia G3 (number of patients): 0
  Lymphopenia G4 (number of patients): 0
  Nausea/vomiting G2 (number of patients): 1
  Nausea/vomiting G3 (number of patients): 0
[3]; exceeded the MTD
  maximum administered dose: 930 mg/m^2
[3]; in combination with cisplatin
  DLT from safingol (principal DLT): hepatic enzyme elevation
[3]; in vivo
  overall tolerability of the drug combination: well tolerated with no major increase in toxicities over those of cisplatin alone
[3]; safingol over 120 min with cisplatin 60 mg/m^2, every 3 weeks
  maximum tolerated dose (MTD): 840 mg/m^2
[3]; with cisplatin 60 mg/m^2, every 3 weeks
  recommended phase 2 dose: 840 mg/m^2
[4]; SphK
  Ki: 5 µM
[4]; competitive inhibitor of SphK
  Ki: ~5 µM
Protein Kinase C
  Ki: 33 µM
patients; phase I study with doxorubicin
  safingol-associated toxicity: a single episode of grade 1 hemolysis
patients; safingol doses not exceeding 120 mg/m^2 with doxorubicin
  hepatic toxicity: no hepatic toxicity was observed
patients; safingol up to 120 mg/m^2 every three weeks with doxorubicin
  dose-limiting toxicity: no dose-limiting toxicity observed
[5]; phase I study with doxorubicin
  pharmacokinetic interaction with doxorubicin: No significant pharmacokinetic interaction
[5]; read-out: mean Cmax, safingol 60 mg/m^2, study of safingol and doxorubicin
  Cmax: 1300 nM
Solid tumor cells
  cell death mechanism: induces cell death by autophagy
[6]
  effect on in vitro antitumor effect of doxorubicin, cisplatin and mitomycin C: increases the in vitro antitumor effect
xenograft
  effect on antitumor activity of cisplatin in xenografts: can increase the antitumor activity of cisplatin without increasing toxicity
mice
  hepatic toxicity in mice: increases in ALT and histological changes consistent with hepatocyte autophagy
